TRPC6 act: mouse TRPC6 channel activators, primary screen, cell-based, HEK293, membrane potential dye; B-score at 10 µM; HEK293-TRPC6 membrane potential dye fluorescence; stronger effect = higher value; Short transient receptor potential channel 6 (Mus musculus), Q61143; hit rate 0.13% among 310,000;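 active means B-score of the integrated fluorescence ratio above library mean plus 3 SD, and starting fluorescence ratio within library mean plus 5 SD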;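 further: higher score means more depolarization so channel activation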
TRPC6 inhibitor: mouse TRPC6 channel inhibitors, primary screen, cell-based, HEK293, membrane potential dye | ACh-evoked depolarization; stronger effect = lower value | B-score at 10 µM | hit rate 1.1% among 310,000 | AID 2553, 2010;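 active means B-score under library mean minus 3 SD, initial fluorescence not abnormally high, positive integrated signal ratio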;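 further: B-score derived from integrated fluorescence ratio over the kinetic read; more negative B-score means stronger inhibition of depolarization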
TRPC4 agonist: activators of mouse TRPC4 channel, primary screen, Fluo4 calcium, HEK293 TRPC4beta/mu-opioid cells | Fluo4 calcium fluorescence; stronger effect = higher value | B-score at 10 µM | hit rate 0.49% among 310,000 | AID 2237, 2010;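 active means B-score above 5 SD of library B-scores, and initial fluorescence ratio not above library mean plus 5 SD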;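 further: positive B-score marks a calcium rise read as TRPC4 activation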
Target sequence (Q9QUQ5 whole entry, looked up): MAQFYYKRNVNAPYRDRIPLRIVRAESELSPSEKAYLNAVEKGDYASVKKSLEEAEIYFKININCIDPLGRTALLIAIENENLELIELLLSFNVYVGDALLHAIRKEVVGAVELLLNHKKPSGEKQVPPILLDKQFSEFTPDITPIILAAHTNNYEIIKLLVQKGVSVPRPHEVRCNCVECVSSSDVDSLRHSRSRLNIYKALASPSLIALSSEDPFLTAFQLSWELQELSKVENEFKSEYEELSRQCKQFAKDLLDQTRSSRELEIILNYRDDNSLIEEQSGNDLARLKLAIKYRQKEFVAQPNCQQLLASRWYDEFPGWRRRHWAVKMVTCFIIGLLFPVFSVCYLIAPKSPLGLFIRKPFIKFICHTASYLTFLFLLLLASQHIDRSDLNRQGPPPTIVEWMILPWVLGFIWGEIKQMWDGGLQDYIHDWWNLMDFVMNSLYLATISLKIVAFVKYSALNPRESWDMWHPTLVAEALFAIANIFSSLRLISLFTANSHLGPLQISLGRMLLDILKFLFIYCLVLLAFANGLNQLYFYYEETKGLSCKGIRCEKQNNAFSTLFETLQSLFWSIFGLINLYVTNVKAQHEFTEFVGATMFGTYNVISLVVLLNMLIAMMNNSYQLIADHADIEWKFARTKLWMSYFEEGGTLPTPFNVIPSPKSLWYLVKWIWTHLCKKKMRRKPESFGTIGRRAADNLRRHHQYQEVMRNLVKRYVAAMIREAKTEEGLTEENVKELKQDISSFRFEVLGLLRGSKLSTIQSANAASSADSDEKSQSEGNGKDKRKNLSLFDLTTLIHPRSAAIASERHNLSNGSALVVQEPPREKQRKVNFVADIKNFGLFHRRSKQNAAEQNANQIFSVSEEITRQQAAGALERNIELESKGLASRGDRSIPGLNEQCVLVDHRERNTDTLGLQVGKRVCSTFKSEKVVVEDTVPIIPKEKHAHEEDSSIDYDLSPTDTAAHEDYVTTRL
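Test system: HEK293 cells stably co-expressing mouse TRPC4beta and mu-opioid receptor | Schedule: Fluo4 dye loading 45 min at room temperature, 110 s recording | Measured by: Kinetic Fluo4 calcium fluorescence, 5 s baseline at 1 Hz | Evaluation: B score of integrated ratio | Controls: Buffer (low) and maximal DAMGO (high)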
TRPC4 block: inhibitors of mouse TRPC4 channel, primary screen, Fluo4 calcium, HEK293 TRPC4beta/mu-opioid cells; DAMGO-evoked Fluo4 calcium flux; stronger effect = lower value; hit rate 0.39% among 300,000; Short transient receptor potential channel 4 (Mus musculus), Q9QUQ5; B-score at 10 µM;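 active means B-score over 3 SD under the library average, no early fluorescence shift, positive overall ratio signal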
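Assay system: HEK293 cells with stable TRPC4beta plus mu-opioid receptor expression. Dosing: single dose. Measured by: Fluo4 Ca2+ flux fluorescence. Also added: DAMGO in two steps, submaximal then maximal. Read-out: B score from integrated Fluo4 fluorescence ratio.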
TRPC4 potent: positive allosteric modulators of TRPC4, primary screen, cell-based, mouse TRPC4beta, HEK293 mu-opioid, Fluo-4 calcium; Short transient receptor potential channel 4 (Mus musculus), Q9QUQ5; DAMGO EC20, Fluo-4 Ca2+ flux; stronger effect = higher value; B-score at 10 µM; hit rate 0.42% among 310,000; AID 2227, 2009;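 active means B-score of calcium response area above 5 SD of library B-scores, with initial fluorescence ratio within 5 SD of library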;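 further: B-score of integrated fluorescence ratio over time as area under calcium response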
DSG3 Ab inh: inhibitors of pemphigus antibody binding to DSG3, primary screen, biochemical, bead-based, flow cytometry, scFv-GFP | Desmoglein-3 (Homo sapiens), P32926 | DSG3-coupled beads, scFv-anti-DSG3-GFP binding; stronger effect = lower value | binding (percent of control), % at 10 µM | hit rate 0.48% among 310,000;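 active means binding more than 3 SD below its plate's average and above zero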
TRPC4 sel inh 2: second check of whether TRPC6 inhibitors also affect mouse TRPC4. hit rate 42% among 920. HEK293 TRPC4/MOR, membrane potential dye fluorescence; channel activated by saturating DAMGO dose. inhibition, % at 10 µM. shares compounds with TRPC6 inhibitor;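 active means compounds whose fluorescence signal differed from control wells by over 3 SD, either direction, in both duplicate plates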
TRPC4 spec: mouse TRPC4 modulation by TRPC6 hits, confirmation, selectivity assay for TRPC6 inhibitor project, cell-based, HEK293 TRPC4/mu-opioid, membrane potential dye. AID 2777, 2010. activity change, negative = inhibition, % at 10 µM. hit rate 61% among 920. shares compounds with TRPC6 inhibitor. membrane potential fluorescence;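 active means rise or fall in signal beyond 3 SD of buffer-only wells in both replicate plates, either sign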;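 further: integrated kinetic ratio of fluorescence range over baseline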
HEK293 MPD ctr 2-1: nonspecific membrane potential effects, parental HEK293, confirmation, counter-screen for TRPC6 inhibitor project, cell-based, second counter screen; shares compounds with TRPC6 inhibitor; parental HEK293 membrane potential dye fluorescence; maximal acetylcholine challenge after compound addition; signal change vs control, % at 10 µM; hit rate 31% among 920; AID 2779, 2010;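 active means membrane potential signal moving either way by over 3 SD of the maximum-effect control, in both duplicate plates, meaning non-specific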
HEK293 MPD ctr-1: membrane potential modulation in parental HEK293, confirmation, counter-screen for TRPC6 inhibitor project, cell-based; parental HEK293 membrane potential dye fluorescence; membrane potential signal change, % at 10 µM; hit rate 60% among 920; shares compounds with TRPC6 inhibitor;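 active means membrane potential signal shifting up or down by more than 3 SD of buffer-only wells, on both duplicate plates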
HEK293 MPD ctr-2: parental HEK293 membrane potential modulation, confirmation, counter-screen for TRPC6 modulator project, cell-based | shares compounds with TRPC6 inhibitor | membrane potential dye fluorescence | membrane potential signal change, % at 10 µM | hit rate 51% among 2,400 | AID 488924, 2010;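 active means membrane potential signal moves up or down beyond 5 SD from buffer-only wells, on both duplicate plates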
HEK293 MPD ctr 2-2: parental HEK293 nonspecific activity of TRPC6 modulators, second screen; shares compounds with TRPC6 inhibitor; hit rate 14% among 2,400; membrane potential dye fluorescence; after compound, maximal acetylcholine stimulation; inhibition, % at 10 µM; AID 488926;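 active means membrane potential signal drops by more than 5 SD from the mean control signal, in both duplicate plates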;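 further: plate controls were acetylcholine ECmax control wells for no effect and buffer only wells for full effect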
TRPC4 ctr mod: TRPC4 modulation by TRPC6 hit compounds, confirmation, selectivity assay for TRPC6 modulator project, cell-based, HEK293 TRPC4/mu-opioid, membrane potential dye, mouse; shares compounds with TRPC6 inhibitor; membrane potential fluorescence; percent change from control (negative = decrease, positive = increase), % at 10 µM; hit rate 69% among 2,400; AID 488927, 2010;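 active means membrane potential signal moved up or down beyond 5 SD of buffer control wells, in both duplicate plates, actives on both sides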;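 further: plate controls were assay buffer wells for no effect and DAMGO maximal-effect wells for full effect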
TRPC4/MOR inh 2: second selectivity test of TRPC6 modulators against mouse TRPC4 | hit rate 55% among 2,400 | shares compounds with TRPC6 inhibitor | inhibition, % at 10 µM | HEK293 TRPC4/mu-opioid, membrane potential dye fluorescence; stimulated with maximal-effect DAMGO | AID 488928;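 active means drop in membrane potential signal beyond 5 SD of the control wells in both duplicate plates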;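 further: TRPC4 counter screen for TRPC6 hits run under conditions tuned for TRPC6 not TRPC4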
TRPC6 block conf: mouse TRPC6 channel inhibitors, confirmation, HEK293 cells, membrane potential dye, duplicate. inhibition, % at 10 µM. hit rate 43% among 3,300. shares compounds with TRPC6 inhibitor. ACh-evoked depolarization;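 active means fluorescence ratio falls more than 5 SD below the full-stimulation control mean, in both duplicate runs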;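 further: integrated fluorescence ratio of peak minus minimum over baseline after agonist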
TRPC6 act confirm: mouse TRPC6 channel activators, confirmation, HEK293 cells, membrane potential dye, duplicate | hit rate 11% among 2,800 | HEK293-TRPC6 membrane potential dye fluorescence, FDSS | shares compounds with TRPC6 inhibitor | AID 488961, 2010 | activation, % at 10 µM;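 active means ratio signal rise beyond 5 SD above unstimulated control wells' mean, seen in both duplicate runs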;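 further: plate controls were buffer EC0 wells for no effect and acetylcholine ECmax response for full effect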
Numbers without * were called inactive; i = inactive; . = not tested or not shown. Only some compounds are listed: those with a hit (about 2.5% of all), similar ones and a draw of the others.

SMILES	TRPC6 act	TRPC6 inhibitor	TRPC4 agonist	TRPC4 block	TRPC4 potent	DSG3 Ab inh	HEK293 MPD ctr-2	HEK293 MPD ctr 2-2	TRPC4 ctr mod	TRPC4/MOR inh 2	TRPC6 block conf	TRPC6 act confirm	others
Cc1ccc([N+](=O)[O-])cc1N=Nc1c(C)[nH]n(C(N)=S)c1=O	i	i	i	i	i	97.5	.	.	.	.	.	.
CC(C)c1cc(C(=O)N2CCCC(C(=O)c3ccc4ccccc4c3)C2)on1 (configuration not stated)	i	i	i	i	i	99.2	.	.	.	.	.	.
O=C1OC(c2ccccc2)(c2ccc3cc(O)ccc3c2)c2ccccc21 (configuration not stated)	.	.	.	.	.	90.9	.	.	.	.	.	.
O=C(NC1CCCCC1)C(c1ccccn1)N(C(=O)Cc1cccs1)c1ccc(Cl)cc1 (configuration not stated)	i	-6.9*	i	i	i	98.8	.	.	.	.	i	.	TRPC4 sel inh 2=i;TRPC4 spec=22.0%*;HEK293 MPD ctr 2-1=i;HEK293 MPD ctr-1=10.6%*
Cc1cccc(NC2=CC(=O)CC(C)(C)C2)c1C	i	i	i	i	i	102.9	.	.	.	.	.	.
Cc1ccc(Nc2nc(N)c3ccccc3n2)cc1C	i	-11.7*	i	i	i	109.5	-94.5%*	65.0%*	-36.0%*	78.0%*	66.0%*	i
Cc1ccc(Cn2c(=N)c(C(=O)NCC3CCCO3)cc3c(=O)n4cccc(C)c4nc32)cc1 (configuration not stated)	i	i	i	i	i	106.2	.	.	.	.	.	.
CCCCN(C)C(=O)CCC(=O)Nc1ccc2nc(N3CCOCC3)cc(C)c2c1	i	-7.64*	i	i	i	.	.	.	.	.	i	i	TRPC4 sel inh 2=i;TRPC4 spec=-20.1%*;HEK293 MPD ctr 2-1=i;HEK293 MPD ctr-1=-326.0%*
O=c1oc2ccccc2c(O)c1CN1CCCCC1	i	i	i	i	i	105.0	.	.	.	.	.	.
CCOC(=O)c1c(C)cc(C)n2c1nc1ccccc12	i	-8.14*	i	i	i	100.4	.	.	.	.	i	i	TRPC4 sel inh 2=i;TRPC4 spec=-20.8%*;HEK293 MPD ctr 2-1=i;HEK293 MPD ctr-1=-249.5%*
Fc1ccccc1N1CCN(C2CCN(Cc3c[nH]c4ccccc34)CC2)CC1	i	-5.25*	i	i	i	121.7	148.5%*	i	19.0%*	58.5%*	i	.
Oc1ccccc1/C=N/Nc1cc(N2CCCC2)nc(N2CCCC2)n1	i	-5.2*	i	i	i	132.0	i	i	16.0%*	i	i	.
COc1ccc(-n2c(O)c(/C=N/NS(=O)(=O)c3ccc(C)cc3)c3ccccc3c2=O)cc1OC	29*	i	i	i	i	.	241.5%*	i	11.0%*	i	i	96.0%*
COC(=O)COc1ccc(S(=O)(=O)N2CCCCC2)cc1[N+](=O)[O-]	i	-5.31*	i	i	i	97.0	i	i	i	44.0%*	i	i
Cc1ccc2ncnc(NCCCN3CCOCC3)c2c1	i	i	i	i	i	101.7	.	.	.	.	.	.
O=C(Nc1ccc(Cl)cc1)C1CCN(C(=O)c2ccco2)CC1	i	i	i	i	i	.	.	.	.	.	.	.
O=C(Nc1cc(S(=O)(=O)N2CCCCC2)ccc1Cl)c1ccc(F)cc1	.	.	.	.	.	100.1	.	.	.	.	.	.
CCOC(=O)c1ccc2ncc(C(=O)OCC)c(NCCCN3CCOCC3)c2c1	i	-6.77*	i	i	i	101.3	.	.	.	.	i	i	TRPC4 sel inh 2=i;TRPC4 spec=-15.6%*;HEK293 MPD ctr 2-1=i;HEK293 MPD ctr-1=-251.0%*
COc1ccc(C(=O)NC(=S)Nc2ccc(CN3CCCCC3)cc2)cc1Cl	i	i	i	i	i	101.5	.	.	.	.	.	.
O=C(CNC1CCCCCC1)Nc1ccc(N2CCCC2)cc1	i	i	i	i	i	.	.	.	.	.	.	.
O=C1c2cccc(OCC(=O)N3N=C(c4cccs4)CC3c3ccc(F)cc3)c2CCN1Cc1cccnc1 (configuration not stated)	i	i	i	i	i	87.7	.	.	.	.	.	.
COc1ccccc1N1CCN(C2CCCN(C(=O)CCn3cncn3)C2)CC1 (configuration not stated)	i	i	i	i	i	102.1	.	.	.	.	.	.

Compound activity as filed in PubChem BioAssay.
